Assay results reported in ChEMBL document CHEMBL1157131, “Antibiotic indole sesquiterpene alkaloid from Greenwayodendron suaveolens with a new natural product framework” (2010).
Values after ≈ are worked out from the molar mass of the structure shown. Active and inactive are the calls of the source. The rule behind the calls is not given here.

Legend:
[1] = system: Staphylococcus aureus; experiment: Antimicrobial activity against methicillin sensitive Staphylococcus aureus ATCC 25923 after 24 hrs by broth microdilution method; format: functional
How it was run: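 Overnight culture diluted 1:100 in trypticase soy broth with 0.5% D-glucose and 3% NaCl, grown at 37 °C to OD600 0.4, then diluted 1:10. Compounds in DMSO diluted in medium, tested at a concentration series (3-6 wells per concentration); vancomycin positive control. Incubated 24 h at 37 °C; inhibition from OD600 change versus compound-free control wells.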

[2] = system: Staphylococcus aureus; experiment: Antimicrobial activity against cutaneous methicillin resistant Staphylococcus aureus isolate 111 expressing virulence gene system including PVL, ACME, bsaB and Agr genes after 24 hrs by broth microdilution method; format: functional; settings: isolate 111, 24 h
How it was run: (§1)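 Clinical S. aureus isolates, first recovered from patient specimens on 5% sheep blood agar, tested by CLSI broth microdilution in cation-adjusted Mueller-Hinton broth. Initial inoculum 10^6 cfu/mL. After overnight incubation at 37 °C, MIC was read as the lowest concentration preventing visible growth. Overnight starter cultures were grown in TSB from frozen glycerol stocks.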

[3] = system: Staphylococcus aureus; experiment: Antimicrobial activity against cutaneous methicillin resistant Staphylococcus aureus isolate 105 expressing virulence gene system including PVL, ACME, bsaB and Agr genes after 24 hrs by broth microdilution method; format: functional; settings: isolate 105, 24 h; how it was run: as §1
[4] = system: Staphylococcus aureus; experiment: Antimicrobial activity against clinical isolates of Staphylococcus aureus after 24 hrs by broth microdilution method
[5] = system: Staphylococcus aureus; experiment: Antimicrobial activity against cutaneous methicillin sensitive Staphylococcus aureus isolate 175 expressing virulence gene system including PVL, bsaB and Agr genes after 24 hrs by broth microdilution method; format: functional; settings: isolate 175, 24 h; how it was run: as §1
[6] = system: Staphylococcus aureus; experiment: Antimicrobial activity against cutaneous methicillin resistant Staphylococcus aureus isolate 158 expressing virulence gene system including PVL, ACME, bsaB and Agr genes after 24 hrs by broth microdilution method; format: functional; settings: isolate 158, 24 h; how it was run: as §1
[7] = system: Staphylococcus aureus; experiment: Antimicrobial activity against cutaneous methicillin resistant Staphylococcus aureus isolate 148 expressing virulence gene system including PVL, ACME, bsaB and Agr genes after 24 hrs by broth microdilution method; format: functional; settings: isolate 148, 24 h; how it was run: as §1
[8] = system: Staphylococcus aureus; experiment: Antimicrobial activity against cutaneous methicillin resistant Staphylococcus aureus isolate 106 expressing virulence gene system including PVL, ACME, bsaB and Agr genes after 24 hrs by broth microdilution method; format: functional; settings: isolate 106, 24 h; how it was run: as §1
[9] = system: Staphylococcus aureus; experiment: Antimicrobial activity against cutaneous methicillin resistant Staphylococcus aureus isolate 107 expressing virulence gene system including PVL, ACME, bsaB and Agr genes after 24 hrs by broth microdilution method; format: functional; settings: isolate 107, 24 h; how it was run: as §1
[10] = system: Staphylococcus aureus; experiment: Antimicrobial activity against invasive methicillin resistant Staphylococcus aureus isolate 186 expressing virulence gene system including PVL, bsaA and Agr genes after 24 hrs by broth microdilution method; format: functional; settings: isolate 186, 24 h; how it was run: as §1
[11] = system: Staphylococcus aureus; experiment: Antimicrobial activity against cutaneous methicillin resistant Staphylococcus aureus isolate 108 expressing virulence gene system including PVL, bsaA and Agr genes after 24 hrs by broth microdilution method; format: functional; settings: isolate 108, 24 h; how it was run: as §1
[12] = system: Staphylococcus aureus; experiment: Antimicrobial activity against cutaneous methicillin sensitive Staphylococcus aureus isolate 109 expressing virulence gene system including PVL, bsaB and Agr genes after 24 hrs by broth microdilution method; settings: isolate 109, 24 h
[13] = system: Staphylococcus aureus; experiment: Antimicrobial activity against cutaneous methicillin resistant Staphylococcus aureus isolate 295 expressing virulence gene system bsaB and Agr genes after 24 hrs by broth microdilution method; format: functional; settings: isolate 295, 24 h; how it was run: as §1
[14] = system: Staphylococcus aureus; experiment: Antimicrobial activity against invasive methicillin resistant Staphylococcus aureus isolate 194 expressing virulence gene system including PVL, ACME, bsaB and Agr genes after 24 hrs by broth microdilution method; format: functional; settings: isolate 194, 24 h; how it was run: as §1

Row | Structure (SMILES) | MIC ([1]; ATCC 25923, 24 h) | MIC [1] | MIC [2] | MIC [3] | MIC90 [4] | MIC [5] | MIC [6] | MIC [7] | MIC [8] | MIC [9] | MIC [10] | MIC [11] | MIC [12] | MIC [13] | MIC [14]
1 | CC(C)=C1CC[C@@H](C)[C@@](C)(Cc2c[nH]c3ccccc23)[C@@H]1CCCO | 19 µg/mL (≈ 56 µM) |  |  |  |  |  |  |  |  |  |  |  |  |  | 
2 | COC(=O)CC[C@@H]1C(=C(C)C)CC[C@@H](C)[C@@]1(C)Cc1c[nH]c2ccccc12 |  | inactive |  |  |  |  |  |  |  |  |  |  |  |  | 
3 | C[C@@H]1CCC2=C3[C@H](C[C@H](O)C2(C)C)c2[nH]c4ccccc4c2C[C@@]31C [PENTACYCLINDOLE] | 4 µg/mL (≈ 11.9 µM) |  | 8 µg/mL (≈ 23.8 µM) | 8 µg/mL (≈ 23.8 µM) | 8 µg/mL (≈ 23.8 µM) | 8 µg/mL (≈ 23.8 µM) | 8 µg/mL (≈ 23.8 µM) | 8 µg/mL (≈ 23.8 µM) | 8 µg/mL (≈ 23.8 µM) | 8 µg/mL (≈ 23.8 µM) | 8 µg/mL (≈ 23.8 µM) | 8 µg/mL (≈ 23.8 µM) | 8 µg/mL (≈ 23.8 µM) |  | 
4 | C[C@@H]1CC[C@@H]2C(=CC[C@H](O)C2(C)C)[C@]1(C)Cc1c[nH]c2ccccc12 [POLYALTHENOL] | 4 µg/mL (≈ 11.9 µM) |  | 2 µg/mL (≈ 5.93 µM) | 1 µg/mL (≈ 2.96 µM) | 4 µg/mL (≈ 11.9 µM) | 4 µg/mL (≈ 11.9 µM) | 4 µg/mL (≈ 11.9 µM) | 2 µg/mL (≈ 5.93 µM) | 2 µg/mL (≈ 5.93 µM) | 1 µg/mL (≈ 2.96 µM) | 4 µg/mL (≈ 11.9 µM) | 2 µg/mL (≈ 5.93 µM) | 1 µg/mL (≈ 2.96 µM) | 4 µg/mL (≈ 11.9 µM) | 2 µg/mL (≈ 5.93 µM)
